# Measurements published in ChEMBL document CHEMBL4689842, “EUbOPEN Chemogenomics Library wave 1” (2021).
# Test system: U2OS
# Assay: Multiplex assay against U2OS
# Format: toxicity, cell-based
# Settings: human
# Outline: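 Imaging took place on a CQ1 microscope at 37°C and 5% CO2 once compound had been added to live cells stained at seeding with Hoechst33342, BioTracker Green Microtubule Cytoskeleton Dye, MitoTracker Red and Annexin V Alexa Fluor 680. CellPathfinder machine-learning gating classed cells as Hoechst high-intensity objects or normal cells, classed normal cells as having healthy, pyknosed or fragmented nuclei, and classed pyknosed cells as mitotic or apoptotic. Tubulin, mitochondrial-mass and membrane-permeability phenotypes are per cents of the healthy-nucleus cells.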
# [1] = 12 h, 1 µM, compound concentration 1 uM, replicate 1
# [2] = 12 h, 1 µM, compound concentration 1 uM, replicate 2
# [3] = 12 h, 10 µM, compound concentration 10 uM, replicate 1
# [4] = 12 h, 10 µM, compound concentration 10 uM, replicate 2
# [5] = 24 h, 1 µM, compound concentration 1 uM, replicate 1
# [6] = 24 h, 1 µM, compound concentration 1 uM, replicate 2
# [7] = 24 h, 10 µM, compound concentration 10 uM, replicate 1
# [8] = 24 h, 10 µM, compound concentration 10 uM, replicate 2
# [9] = 48 h, 1 µM, compound concentration 1 uM, replicate 1
# [10] = 48 h, 1 µM, compound concentration 1 uM, replicate 2
# [11] = 48 h, 10 µM, compound concentration 10 uM, replicate 1
# [12] = 48 h, 10 µM, compound concentration 10 uM, replicate 2
structure (smiles),measurement,setting,value
C[C@@H](NCCCc1cccc(C(F)(F)F)c1)c1cccc2ccccc12.Cl [CINACALCET HYDROCHLORIDE],Population Fragmented Nuclei (%),[1],6%
same,Population Healthy Nuclei (%),[1],79%
same,Population Hoechst High Intensity Objects (%),[1],5%
same,Population Membrane Permeable-Phenotype (%),[1],4%
same,Population Mitochondria Different-Phenotype (%),[1],30%
same,Population Normal (%),[1],94%
same,Population Pyknosed Nuclei (%),[1],13%
same,Population Tubulin-Different-Phenotype (%),[1],40%
same,Total Cell Count,[1],184
same,Population Apoptotic (%),[2],33%
same,Population Fragmented Nuclei (%),[2],10%
same,Population Healthy Nuclei (%),[2],76%
same,Population Hoechst High Intensity Objects (%),[2],9%
same,Population Membrane Permeable-Phenotype (%),[2],11%
same,Population Mitochondria Different-Phenotype (%),[2],22%
same,Population Mitotic Cells (%),[2],66%
same,Population Normal (%),[2],90%
same,Population Pyknosed Nuclei (%),[2],12%
same,Population Tubulin-Different-Phenotype (%),[2],36%
same,Total Cell Count,[2],52
same,Population Apoptotic (%),[3],41%
same,Population Fragmented Nuclei (%),[3],14%
same,Population Healthy Nuclei (%),[3],60%
same,Population Hoechst High Intensity Objects (%),[3],9%
same,Population Membrane Permeable-Phenotype (%),[3],22%
same,Population Mitotic Cells (%),[3],58%
same,Population Normal (%),[3],90%
same,Population Pyknosed Nuclei (%),[3],24%
same,Population Tubulin-Different-Phenotype (%),[3],98%
same,Total Cell Count,[3],155
same,Population Apoptotic (%),[4],88%
same,Population Fragmented Nuclei (%),[4],20%
same,Population Healthy Nuclei (%),[4],23%
same,Population Hoechst High Intensity Objects (%),[4],7%
same,Population Membrane Permeable-Phenotype (%),[4],33%
same,Population Mitochondria Different-Phenotype (%),[4],93%
same,Population Mitotic Cells (%),[4],11%
same,Population Normal (%),[4],92%
same,Population Pyknosed Nuclei (%),[4],55%
same,Population Tubulin-Different-Phenotype (%),[4],93%
same,Total Cell Count,[4],68
same,Population Apoptotic (%),[5],29%
same,Population Fragmented Nuclei (%),[5],5%
same,Population Healthy Nuclei (%),[5],82%
same,Population Hoechst High Intensity Objects (%),[5],3%
same,Population Membrane Permeable-Phenotype (%),[5],4%
same,Population Mitochondria Different-Phenotype (%),[5],20%
same,Population Mitotic Cells (%),[5],70%
same,Population Normal (%),[5],96%
same,Population Pyknosed Nuclei (%),[5],12%
same,Population Tubulin-Different-Phenotype (%),[5],20%
same,Total Cell Count,[5],205
same,Population Apoptotic (%),[6],36%
same,Population Fragmented Nuclei (%),[6],8%
same,Population Healthy Nuclei (%),[6],69%
same,Population Hoechst High Intensity Objects (%),[6],7%
same,Population Membrane Permeable-Phenotype (%),[6],5%
same,Population Mitochondria Different-Phenotype (%),[6],26%
same,Population Mitotic Cells (%),[6],63%
same,Population Normal (%),[6],92%
same,Population Pyknosed Nuclei (%),[6],22%
same,Population Tubulin-Different-Phenotype (%),[6],17%
same,Total Cell Count,[6],53
same,Population Apoptotic (%),[7],72%
same,Population Fragmented Nuclei (%),[7],14%
same,Population Healthy Nuclei (%),[7],51%
same,Population Hoechst High Intensity Objects (%),[7],6%
same,Population Membrane Permeable-Phenotype (%),[7],46%
same,Population Mitochondria Different-Phenotype (%),[7],97%
same,Population Mitotic Cells (%),[7],28%
same,Population Normal (%),[7],93%
same,Population Pyknosed Nuclei (%),[7],34%
same,Population Tubulin-Different-Phenotype (%),[7],100%
same,Total Cell Count,[7],157
same,Population Apoptotic (%),[8],92%
same,Population Fragmented Nuclei (%),[8],15%
same,Population Healthy Nuclei (%),[8],32%
same,Population Hoechst High Intensity Objects (%),[8],24%
same,Population Membrane Permeable-Phenotype (%),[8],52%
same,Population Mitochondria Different-Phenotype (%),[8],88%
same,Population Mitotic Cells (%),[8],7%
same,Population Normal (%),[8],75%
same,Population Pyknosed Nuclei (%),[8],51%
same,Population Tubulin-Different-Phenotype (%),[8],82%
same,Total Cell Count,[8],69
same,Population Apoptotic (%),[9],38%
same,Population Fragmented Nuclei (%),[9],8%
same,Population Healthy Nuclei (%),[9],80%
same,Population Hoechst High Intensity Objects (%),[9],2%
same,Population Membrane Permeable-Phenotype (%),[9],3%
same,Population Mitochondria Different-Phenotype (%),[9],11%
same,Population Mitotic Cells (%),[9],61%
same,Population Normal (%),[9],97%
same,Population Pyknosed Nuclei (%),[9],11%
same,Population Tubulin-Different-Phenotype (%),[9],16%
same,Total Cell Count,[9],293
same,Population Apoptotic (%),[10],54%
same,Population Fragmented Nuclei (%),[10],14%
same,Population Healthy Nuclei (%),[10],70%
same,Population Hoechst High Intensity Objects (%),[10],6%
same,Population Membrane Permeable-Phenotype (%),[10],8%
same,Population Mitochondria Different-Phenotype (%),[10],18%
same,Population Mitotic Cells (%),[10],45%
same,Population Normal (%),[10],93%
same,Population Pyknosed Nuclei (%),[10],15%
same,Population Tubulin-Different-Phenotype (%),[10],12%
same,Total Cell Count,[10],75
same,Population Apoptotic (%),[11],70%
same,Population Fragmented Nuclei (%),[11],26%
same,Population Healthy Nuclei (%),[11],33%
same,Population Hoechst High Intensity Objects (%),[11],7%
same,Population Membrane Permeable-Phenotype (%),[11],58%
same,Population Mitochondria Different-Phenotype (%),[11],96%
same,Population Mitotic Cells (%),[11],29%
same,Population Normal (%),[11],92%
same,Population Pyknosed Nuclei (%),[11],39%
same,Population Tubulin-Different-Phenotype (%),[11],98%
same,Total Cell Count,[11],176
same,Population Apoptotic (%),[12],91%
same,Population Fragmented Nuclei (%),[12],18%
same,Population Healthy Nuclei (%),[12],35%
same,Population Hoechst High Intensity Objects (%),[12],22%
same,Population Membrane Permeable-Phenotype (%),[12],78%
same,Population Mitochondria Different-Phenotype (%),[12],89%
same,Population Mitotic Cells (%),[12],8%
same,Population Normal (%),[12],77%
same,Population Pyknosed Nuclei (%),[12],45%
same,Population Tubulin-Different-Phenotype (%),[12],94%
same,Total Cell Count,[12],68
OC1(c2ccc(Cl)cc2)CCN(Cc2c[nH]c3ccccc23)CC1,Population Apoptotic (%),[1],64%
same,Population Fragmented Nuclei (%),[1],10%
same,Population Healthy Nuclei (%),[1],80%
same,Population Hoechst High Intensity Objects (%),[1],9%
same,Population Mitochondria Different-Phenotype (%),[1],15%
same,Population Mitotic Cells (%),[1],35%
same,Population Normal (%),[1],90%
same,Population Tubulin-Different-Phenotype (%),[1],11%
same,Total Cell Count,[1],115
same,Population Apoptotic (%),[2],0%
same,Population Fragmented Nuclei (%),[2],13%
same,Population Healthy Nuclei (%),[2],77%
same,Population Hoechst High Intensity Objects (%),[2],10%
same,Population Membrane Permeable-Phenotype (%),[2],3%
same,Population Mitochondria Different-Phenotype (%),[2],13%
same,Population Mitotic Cells (%),[2],100%
same,Population Normal (%),[2],89%
same,Population Pyknosed Nuclei (%),[2],9%
same,Population Tubulin-Different-Phenotype (%),[2],9%
same,Total Cell Count,[2],78
same,Population Apoptotic (%),[3],52%
same,Population Fragmented Nuclei (%),[3],15%
same,Population Healthy Nuclei (%),[3],35%
same,Population Hoechst High Intensity Objects (%),[3],5%
same,Population Membrane Permeable-Phenotype (%),[3],10%
same,Population Mitochondria Different-Phenotype (%),[3],92%
same,Population Mitotic Cells (%),[3],47%
same,Population Normal (%),[3],94%
same,Population Pyknosed Nuclei (%),[3],48%
same,Population Tubulin-Different-Phenotype (%),[3],84%
same,Total Cell Count,[3],165
same,Population Apoptotic (%),[4],42%
same,Population Fragmented Nuclei (%),[4],13%
same,Population Healthy Nuclei (%),[4],38%
same,Population Hoechst High Intensity Objects (%),[4],3%
same,Population Membrane Permeable-Phenotype (%),[4],4%
same,Population Mitochondria Different-Phenotype (%),[4],95%
same,Population Mitotic Cells (%),[4],57%
same,Population Normal (%),[4],96%
same,Population Pyknosed Nuclei (%),[4],47%
same,Population Tubulin-Different-Phenotype (%),[4],60%
same,Total Cell Count,[4],74
same,Population Apoptotic (%),[5],50%
same,Population Fragmented Nuclei (%),[5],7%
same,Population Healthy Nuclei (%),[5],82%
same,Population Hoechst High Intensity Objects (%),[5],4%
same,Population Membrane Permeable-Phenotype (%),[5],3%
same,Population Mitochondria Different-Phenotype (%),[5],6%
same,Population Mitotic Cells (%),[5],50%
same,Population Normal (%),[5],95%
same,Population Pyknosed Nuclei (%),[5],9%
same,Population Tubulin-Different-Phenotype (%),[5],10%
same,Total Cell Count,[5],119
same,Population Apoptotic (%),[6],20%
same,Population Fragmented Nuclei (%),[6],5%
same,Population Healthy Nuclei (%),[6],88%
same,Population Hoechst High Intensity Objects (%),[6],8%
same,Population Membrane Permeable-Phenotype (%),[6],4%
same,Population Mitochondria Different-Phenotype (%),[6],13%
same,Population Mitotic Cells (%),[6],80%
same,Population Normal (%),[6],91%
same,Population Pyknosed Nuclei (%),[6],6%
same,Population Tubulin-Different-Phenotype (%),[6],8%
same,Total Cell Count,[6],77
same,Population Apoptotic (%),[7],61%
same,Population Fragmented Nuclei (%),[7],20%
same,Population Healthy Nuclei (%),[7],22%
same,Population Hoechst High Intensity Objects (%),[7],9%
same,Population Membrane Permeable-Phenotype (%),[7],20%
same,Population Mitochondria Different-Phenotype (%),[7],79%
same,Population Mitotic Cells (%),[7],38%
same,Population Normal (%),[7],90%
same,Population Pyknosed Nuclei (%),[7],56%
same,Population Tubulin-Different-Phenotype (%),[7],50%
same,Total Cell Count,[7],197
same,Population Apoptotic (%),[8],66%
same,Population Fragmented Nuclei (%),[8],21%
same,Population Healthy Nuclei (%),[8],27%
same,Population Hoechst High Intensity Objects (%),[8],5%
same,Population Membrane Permeable-Phenotype (%),[8],5%
same,Population Mitochondria Different-Phenotype (%),[8],94%
same,Population Mitotic Cells (%),[8],33%
same,Population Normal (%),[8],94%
same,Population Pyknosed Nuclei (%),[8],51%
same,Population Tubulin-Different-Phenotype (%),[8],52%
same,Total Cell Count,[8],85
same,Population Apoptotic (%),[9],23%
same,Population Healthy Nuclei (%),[9],83%
same,Population Mitochondria Different-Phenotype (%),[9],11%
same,Population Mitotic Cells (%),[9],76%
same,Population Pyknosed Nuclei (%),[9],9%
same,Population Tubulin-Different-Phenotype (%),[9],8%
same,Total Cell Count,[9],132
same,Population Apoptotic (%),[10],41%
same,Population Fragmented Nuclei (%),[10],7%
same,Population Healthy Nuclei (%),[10],81%
same,Population Hoechst High Intensity Objects (%),[10],3%
same,Population Membrane Permeable-Phenotype (%),[10],3%
same,Population Mitochondria Different-Phenotype (%),[10],17%
same,Population Mitotic Cells (%),[10],58%
same,Population Normal (%),[10],96%
same,Population Pyknosed Nuclei (%),[10],11%
same,Population Tubulin-Different-Phenotype (%),[10],16%
same,Total Cell Count,[10],85
same,Population Apoptotic (%),[11],79%
same,Population Fragmented Nuclei (%),[11],37%
same,Population Healthy Nuclei (%),[11],6%
same,Population Hoechst High Intensity Objects (%),[11],12%
same,Population Membrane Permeable-Phenotype (%),[11],25%
same,Population Mitochondria Different-Phenotype (%),[11],87%
same,Population Mitotic Cells (%),[11],20%
same,Population Normal (%),[11],88%
same,Population Pyknosed Nuclei (%),[11],56%
same,Population Tubulin-Different-Phenotype (%),[11],62%
same,Total Cell Count,[11],282
same,Population Apoptotic (%),[12],70%
same,Population Fragmented Nuclei (%),[12],32%
same,Population Healthy Nuclei (%),[12],12%
same,Population Hoechst High Intensity Objects (%),[12],8%
same,Population Membrane Permeable-Phenotype (%),[12],75%
same,Population Mitochondria Different-Phenotype (%),[12],75%
same,Population Mitotic Cells (%),[12],29%
same,Population Normal (%),[12],91%
same,Population Pyknosed Nuclei (%),[12],54%
same,Population Tubulin-Different-Phenotype (%),[12],50%
same,Total Cell Count,[12],111
